Data as given in ChEMBL document CHEMBL1268809, “Optimisation of 2-cyano-pyrimidine inhibitors of cathepsin K: improving selectivity over hERG” (Bioorg Med Chem Lett, 2010).
Converted amounts (≈) assume the structure as drawn.

Assays:
Cathepsin K = biological target: T1, Cathepsin K (Homo sapiens, UniProt P43235); test: Inhibition of human recombinant cathepsin K using Z-Phe-Arg-MCA substrate by fluorimetric assay
T1 sequence (P43235 whole entry): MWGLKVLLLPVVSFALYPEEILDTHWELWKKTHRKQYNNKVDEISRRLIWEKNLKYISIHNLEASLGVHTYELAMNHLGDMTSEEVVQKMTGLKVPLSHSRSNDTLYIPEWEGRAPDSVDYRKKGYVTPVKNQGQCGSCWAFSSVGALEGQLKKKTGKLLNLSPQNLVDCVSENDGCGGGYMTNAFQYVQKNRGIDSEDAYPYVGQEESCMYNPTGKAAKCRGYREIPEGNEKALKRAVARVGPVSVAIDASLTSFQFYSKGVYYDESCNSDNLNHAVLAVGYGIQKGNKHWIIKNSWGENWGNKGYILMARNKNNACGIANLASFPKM

[1] = biological target: Voltage-gated inwardly rectifying potassium channel KCNH2 (Homo sapiens, UniProt Q12809); test: Displacement of [3H] dofetilide from human ERG channel expressed in HEK293 cells; type: cell-based
Cathepsin B = Cathepsin B (Homo sapiens, UniProt P07858); test: Inhibition of human recombinant cathepsin B
Cytochrome P450 3A4 = Cytochrome P450 3A4 (Homo sapiens, UniProt P08684); test: Inhibition of CYP3A4; type: ADME
[2] = Oral bioavailability in Beagle dog at 1.96 mg/kg; conditions: in vivo
Cytochrome P450 2C9 = Cytochrome P450 2C9 (Homo sapiens, UniProt P11712); test: Inhibition of CYP2C9; type: ADME
Cathepsin S = Cathepsin S (Homo sapiens, UniProt P25774); test: Inhibition of human recombinant cathepsin S
[3] = Solubility in pH 7.4 PBS solution; type: physicochemical
[4] = Oral bioavailability in cynomolgus monkey at 4.63 mg/kg; conditions: in vivo
Cytochrome P450 2C19 = Cytochrome P450 2C19 (Homo sapiens, UniProt P33261); test: Inhibition of CYP2C19; type: ADME
[5] = Oral bioavailability in Wistar rat at 10 mg/kg; type: ADME, organism-based; conditions: in vivo
Method in brief: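 Wistar rats were dosed iv at 2 mg/kg and po at 10 mg/kg. Oral bioavailability (F, %) was derived from the two routes.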

Cytochrome P450 1A2 = biological target: T2, Cytochrome P450 1A2 (Homo sapiens, UniProt P05177); test: Inhibition of CYP1A2; type: ADME
T2 sequence (P05177 whole entry): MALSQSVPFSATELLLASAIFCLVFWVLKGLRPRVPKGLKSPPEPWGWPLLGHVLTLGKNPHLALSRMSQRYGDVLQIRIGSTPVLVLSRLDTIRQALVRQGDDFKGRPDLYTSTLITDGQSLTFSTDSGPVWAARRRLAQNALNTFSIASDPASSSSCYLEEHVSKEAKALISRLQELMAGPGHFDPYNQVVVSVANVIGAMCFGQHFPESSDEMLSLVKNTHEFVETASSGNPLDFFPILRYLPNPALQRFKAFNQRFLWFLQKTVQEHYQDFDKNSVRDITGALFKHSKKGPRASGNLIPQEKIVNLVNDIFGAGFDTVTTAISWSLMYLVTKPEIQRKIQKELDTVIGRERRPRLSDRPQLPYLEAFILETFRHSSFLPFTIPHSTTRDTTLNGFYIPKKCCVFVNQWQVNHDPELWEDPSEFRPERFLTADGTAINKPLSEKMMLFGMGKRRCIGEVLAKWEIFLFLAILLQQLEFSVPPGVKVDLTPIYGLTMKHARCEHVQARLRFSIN

Procathepsin L = Procathepsin L (Homo sapiens, UniProt P07711); test: Inhibition of human recombinant cathepsin L
Osteoclast = test: Inhibition of bone resorption in rabbit osteoclasts; type: functional, cell-based; conditions: Oryctolagus cuniculus
[6] = Half life in plasma; type: ADME, cell-free

Voltage-gated inwardly rectifying potassium channel KCNH2, sequence (Q12809 whole entry): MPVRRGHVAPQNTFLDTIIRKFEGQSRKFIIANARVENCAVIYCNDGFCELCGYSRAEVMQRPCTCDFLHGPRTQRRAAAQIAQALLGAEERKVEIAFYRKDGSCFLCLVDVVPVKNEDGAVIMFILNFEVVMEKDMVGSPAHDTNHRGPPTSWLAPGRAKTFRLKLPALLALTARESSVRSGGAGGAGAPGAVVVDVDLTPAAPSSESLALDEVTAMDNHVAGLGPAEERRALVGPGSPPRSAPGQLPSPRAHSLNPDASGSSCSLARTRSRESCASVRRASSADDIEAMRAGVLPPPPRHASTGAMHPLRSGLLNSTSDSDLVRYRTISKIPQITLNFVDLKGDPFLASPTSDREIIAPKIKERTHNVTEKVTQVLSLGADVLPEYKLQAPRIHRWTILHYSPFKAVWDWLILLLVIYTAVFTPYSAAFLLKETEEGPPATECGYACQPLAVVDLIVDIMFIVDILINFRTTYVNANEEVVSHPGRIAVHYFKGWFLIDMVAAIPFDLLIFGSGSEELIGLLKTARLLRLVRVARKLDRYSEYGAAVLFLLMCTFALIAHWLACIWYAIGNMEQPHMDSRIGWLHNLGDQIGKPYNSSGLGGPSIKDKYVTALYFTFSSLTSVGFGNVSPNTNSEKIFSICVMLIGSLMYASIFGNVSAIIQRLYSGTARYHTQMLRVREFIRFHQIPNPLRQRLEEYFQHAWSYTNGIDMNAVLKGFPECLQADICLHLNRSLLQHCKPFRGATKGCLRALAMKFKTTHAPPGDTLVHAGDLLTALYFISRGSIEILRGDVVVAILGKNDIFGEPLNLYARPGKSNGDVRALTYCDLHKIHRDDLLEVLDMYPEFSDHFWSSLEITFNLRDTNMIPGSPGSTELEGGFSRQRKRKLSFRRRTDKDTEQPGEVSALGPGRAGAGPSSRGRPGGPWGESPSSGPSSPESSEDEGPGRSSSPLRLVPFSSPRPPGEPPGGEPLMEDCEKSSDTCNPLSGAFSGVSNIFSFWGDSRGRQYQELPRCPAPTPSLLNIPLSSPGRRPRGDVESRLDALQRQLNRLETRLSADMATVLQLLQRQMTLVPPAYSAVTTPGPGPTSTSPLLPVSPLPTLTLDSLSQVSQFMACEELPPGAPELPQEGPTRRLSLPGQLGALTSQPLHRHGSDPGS
Cathepsin S, sequence (P25774 whole entry): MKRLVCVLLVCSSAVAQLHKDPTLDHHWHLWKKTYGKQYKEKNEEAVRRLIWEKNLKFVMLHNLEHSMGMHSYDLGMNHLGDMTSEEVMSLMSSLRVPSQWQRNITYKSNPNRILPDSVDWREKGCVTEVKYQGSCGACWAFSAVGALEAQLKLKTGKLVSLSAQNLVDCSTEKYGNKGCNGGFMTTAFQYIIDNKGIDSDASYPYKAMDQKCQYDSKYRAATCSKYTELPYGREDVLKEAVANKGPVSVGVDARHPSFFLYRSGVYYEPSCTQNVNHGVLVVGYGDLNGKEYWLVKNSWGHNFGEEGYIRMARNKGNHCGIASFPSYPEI
Procathepsin L, sequence (P07711 whole entry): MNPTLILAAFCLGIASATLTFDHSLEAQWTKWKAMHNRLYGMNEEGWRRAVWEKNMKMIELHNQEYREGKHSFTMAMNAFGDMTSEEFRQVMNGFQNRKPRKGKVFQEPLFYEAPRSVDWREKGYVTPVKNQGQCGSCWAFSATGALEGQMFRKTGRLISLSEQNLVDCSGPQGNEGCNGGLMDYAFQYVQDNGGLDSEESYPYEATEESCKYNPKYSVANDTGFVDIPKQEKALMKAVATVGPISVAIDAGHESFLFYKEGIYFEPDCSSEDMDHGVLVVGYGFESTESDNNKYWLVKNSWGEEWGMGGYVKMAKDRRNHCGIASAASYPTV
Cytochrome P450 3A4, sequence (P08684 whole entry): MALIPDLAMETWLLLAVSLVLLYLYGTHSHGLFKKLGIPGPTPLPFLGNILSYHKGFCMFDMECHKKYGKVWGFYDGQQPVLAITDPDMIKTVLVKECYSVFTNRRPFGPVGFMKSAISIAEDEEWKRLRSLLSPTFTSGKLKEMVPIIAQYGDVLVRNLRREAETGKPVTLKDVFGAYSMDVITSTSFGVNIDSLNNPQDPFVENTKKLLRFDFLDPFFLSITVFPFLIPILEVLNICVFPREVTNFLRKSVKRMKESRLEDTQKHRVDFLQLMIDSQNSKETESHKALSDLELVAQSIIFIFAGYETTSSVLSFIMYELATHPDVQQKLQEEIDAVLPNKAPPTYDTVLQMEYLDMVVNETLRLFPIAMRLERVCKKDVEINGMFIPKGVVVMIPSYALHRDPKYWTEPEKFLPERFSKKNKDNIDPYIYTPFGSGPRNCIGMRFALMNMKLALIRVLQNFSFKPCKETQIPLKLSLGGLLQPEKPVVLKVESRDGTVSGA
Cytochrome P450 2C9, sequence (P11712 whole entry): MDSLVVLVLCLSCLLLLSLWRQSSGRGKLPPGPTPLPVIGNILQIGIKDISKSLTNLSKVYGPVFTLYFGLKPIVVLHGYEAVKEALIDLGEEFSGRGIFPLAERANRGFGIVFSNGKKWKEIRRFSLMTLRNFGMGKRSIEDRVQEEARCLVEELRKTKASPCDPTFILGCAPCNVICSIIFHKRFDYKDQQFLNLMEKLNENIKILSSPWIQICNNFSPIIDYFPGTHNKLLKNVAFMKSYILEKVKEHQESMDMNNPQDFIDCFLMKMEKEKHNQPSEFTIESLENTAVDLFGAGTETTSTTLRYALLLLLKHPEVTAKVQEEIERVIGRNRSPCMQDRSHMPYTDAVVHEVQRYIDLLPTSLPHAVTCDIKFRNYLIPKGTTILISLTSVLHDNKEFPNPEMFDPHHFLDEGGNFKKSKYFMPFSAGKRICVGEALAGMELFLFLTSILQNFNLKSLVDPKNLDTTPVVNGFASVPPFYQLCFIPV
Cytochrome P450 2C19, sequence (P33261 whole entry): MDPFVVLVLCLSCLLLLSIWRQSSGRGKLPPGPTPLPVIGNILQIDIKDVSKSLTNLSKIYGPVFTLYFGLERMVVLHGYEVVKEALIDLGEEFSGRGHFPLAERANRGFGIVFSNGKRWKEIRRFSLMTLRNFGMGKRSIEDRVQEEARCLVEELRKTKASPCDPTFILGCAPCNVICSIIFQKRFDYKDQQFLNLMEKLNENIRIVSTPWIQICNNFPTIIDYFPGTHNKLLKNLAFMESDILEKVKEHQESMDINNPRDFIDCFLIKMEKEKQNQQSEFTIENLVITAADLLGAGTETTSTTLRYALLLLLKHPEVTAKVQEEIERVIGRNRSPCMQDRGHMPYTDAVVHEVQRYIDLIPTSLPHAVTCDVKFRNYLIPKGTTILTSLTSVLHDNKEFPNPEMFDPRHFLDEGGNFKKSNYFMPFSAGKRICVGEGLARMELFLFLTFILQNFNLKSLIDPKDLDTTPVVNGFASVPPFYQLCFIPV

Structure (SMILES) | IC50 (Cathepsin K) | Ki [1] | other results
CNCCCc1cc(-c2cccc(C(F)(F)F)c2)nc(C#N)n1 | 6 nM | – | –
N#Cc1nc(CCCNCC(=O)O)cc(-c2cccc(C(F)(F)F)c2)n1 | – | > 10000 nM | –
CCCc1cc(-c2cc(C(=O)N(C)CCN(C)C)cc(C(F)(F)F)c2)nc(C#N)n1 | – | 710 nM | –
CC(C)(NCCCc1cc(-c2cccc(C(F)(F)F)c2)nc(C#N)n1)C(N)=O | – | – | IC50 (Cathepsin B): 2510 nM; IC50 (Cytochrome P450 3A4): > 35000 nM; bioavailability [2]: 29%; IC50 (Cytochrome P450 2C9): > 35000 nM; IC50 (Cathepsin S): 16 nM; solubility [3]: 393 µg/mL (≈ 1000 µM); bioavailability [4]: 57%; IC50 (Cytochrome P450 2C19): > 35000 nM; bioavailability [5]: 29%; IC50 (Cytochrome P450 1A2): > 35000 nM; IC50 (Procathepsin L): > 10000 nM
CN1CCN(CCCc2cc(-c3cccc(C(F)(F)F)c3)nc(C#N)n2)CC1 | 10 nM | – | –
CCCc1cc(-c2cc(C(F)(F)F)ccc2C(=O)N(C)C)nc(C#N)n1 | 427 nM | – | –
N#Cc1nc(CCCNC2(C(N)=O)CC2)cc(-c2cccc(C(F)(F)F)c2)n1 | – | 1580 nM | –
N#Cc1nc(CCCN2CCOCC2)cc(-c2cccc(C(F)(F)F)c2)n1 | 9 nM | 320 nM | –
CCCc1cc(-c2cc(C(=O)N(C)C)cc(C(F)(F)F)c2)nc(C#N)n1 | – | > 10000 nM | –
N#Cc1nc(CCCNCc2nnn[nH]2)cc(-c2cccc(C(F)(F)F)c2)n1 | 11 nM | > 10000 nM | IC50 (Osteoclast): 1640 nM
N#Cc1nc(CCC(=O)O)cc(-c2cccc(C(F)(F)F)c2)n1 | 166 nM | > 10000 nM | –
N#Cc1nc(CCCN2CCC(O)CC2)cc(-c2cccc(C(F)(F)F)c2)n1 | – | 1120 nM | –
N#Cc1nc(CCCNCC(F)(F)F)cc(-c2cccc(C(F)(F)F)c2)n1 | 30 nM | 500 nM | –
CCCc1cc(-c2cc(C(=O)N(C)Cc3ccccc3)cc(C(F)(F)F)c2)nc(C#N)n1 | 9 nM | – | –
CCCc1cc(-c2cc(C(=O)N(CCN(C)C)Cc3ccccc3)cc(C(F)(F)F)c2)nc(C#N)n1 | – | 120 nM | –
CCC(CC)NC(=O)CCc1cc(-c2cccc(C(F)(F)F)c2)nc(C#N)n1 | 389 nM | – | –
N#Cc1nc(CCCN2CCCCC2)cc(-c2cccc(C(F)(F)F)c2)n1 | – | 160 nM | solubility [3]: 60 µg/mL (≈ 160 µM)
N#Cc1nc(CCCN2CCOC[C@H]2C(N)=O)cc(-c2cccc(C(F)(F)F)c2)n1 | 13 nM | > 10000 nM | half-life [6]: > 2.5 h
N#Cc1nc(CCCNc2ccccn2)cc(-c2cccc(C(F)(F)F)c2)n1 | 3 nM | – | –
N#Cc1nc(CCCNCC(N)=O)cc(-c2cccc(C(F)(F)F)c2)n1 | – | 3980 nM | –
COCCNCCCc1cc(-c2cccc(C(F)(F)F)c2)nc(C#N)n1 | 10 nM | 560 nM | –
N#Cc1nc(CCCNC2(C(N)=O)CCC2)cc(-c2cccc(C(F)(F)F)c2)n1 | – | 2510 nM | –
N#Cc1nc(CCCNC2(C(N)=O)CCOCC2)cc(-c2cccc(C(F)(F)F)c2)n1 | 5 nM | > 10000 nM | half-life [6]: > 2.5 h
